Assay [1] has as its target Lysophosphatidic acid receptor 2 (Homo sapiens) (UniProt Q9HBW0). Briefly: Activity at LPA2 receptor transfected RH7777 cells. The format is cell-based. An outline of the steps:
(§1)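 RH7777 cells, which lack LPA GPCR, stably transfected with the single receptor (LPA2 or LPA3). Intracellular Ca2+ transients recorded after applying increasing compound concentrations, benchmarked against LPA 18:1, to assess agonist and antagonist activity.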

The target in assay [2] is T1, Peroxisome proliferator-activated receptor gamma (Homo sapiens) (UniProt P37231).
T1 sequence (whole entry): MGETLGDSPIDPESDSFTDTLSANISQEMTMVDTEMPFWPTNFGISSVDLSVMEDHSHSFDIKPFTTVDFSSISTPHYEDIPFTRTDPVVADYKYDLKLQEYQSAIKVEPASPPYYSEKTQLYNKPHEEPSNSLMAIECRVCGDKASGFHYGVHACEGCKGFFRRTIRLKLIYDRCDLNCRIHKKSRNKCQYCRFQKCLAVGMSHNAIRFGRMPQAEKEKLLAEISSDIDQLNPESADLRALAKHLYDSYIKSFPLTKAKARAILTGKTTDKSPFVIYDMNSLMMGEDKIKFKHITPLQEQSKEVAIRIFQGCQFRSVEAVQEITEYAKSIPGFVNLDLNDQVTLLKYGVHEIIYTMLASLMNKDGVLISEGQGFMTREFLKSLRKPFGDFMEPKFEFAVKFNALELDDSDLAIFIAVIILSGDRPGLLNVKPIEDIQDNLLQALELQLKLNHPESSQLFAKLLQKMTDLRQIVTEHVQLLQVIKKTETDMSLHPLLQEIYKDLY
Briefly: Activation of PPARgamma in CV1 cells transfected with PPARgamma and luciferase reporter gene. The format is functional, cell-based. To be noted: CV-1. An outline of the steps: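 CV1 cells transfected with PPARγ and a PPRE-Acox-Rluc reporter, treated 20 h with vehicle or 10 µM compound in DMSO. Luciferase and β-galactosidase activities measured in cell lysate (mean ± SEM, n = 4). Rosiglitazone used as reference agonist; significance versus vehicle control.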
(A reporter such as luciferase makes a cellular process visible.)

In another assay the target is Autotaxin (Homo sapiens, UniProt Q13822). Briefly: Inhibition of recombinant ATX from transfected HEK293 cells. To be noted: for inhibition: concentration not given here. The format is cell-based. An outline of the steps:
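Recombinant ATX in conditioned medium from transiently transfected HEK293 cells, assayed by hydrolysis of the substrate bis(para-nitrophenyl) phosphate.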

In assay [3] the test system is RH7777 (Rattus norvegicus). Briefly: Ability to evoke intracellular calciums transient in wild-type RH7777 cells. (In general: Calcium assays in cells follow changes in intracellular calcium, usually with a dye or a luminescent sensor.)
In assay [4] the target is T2, Lysophosphatidic acid receptor 3 (Homo sapiens) (UniProt Q9UBY5).
T2 sequence (whole entry): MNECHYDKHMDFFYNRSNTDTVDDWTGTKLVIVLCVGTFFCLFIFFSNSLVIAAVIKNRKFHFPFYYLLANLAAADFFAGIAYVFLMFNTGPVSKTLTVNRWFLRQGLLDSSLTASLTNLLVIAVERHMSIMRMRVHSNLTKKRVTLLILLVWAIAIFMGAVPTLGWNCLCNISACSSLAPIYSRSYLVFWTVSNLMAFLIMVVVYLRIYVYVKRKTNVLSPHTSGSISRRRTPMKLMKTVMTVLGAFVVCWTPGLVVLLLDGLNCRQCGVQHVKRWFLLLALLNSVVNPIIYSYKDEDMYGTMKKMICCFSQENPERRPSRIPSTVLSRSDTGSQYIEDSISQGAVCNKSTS
Briefly: Activity at LPA3 receptor transfected RH7777 cells. In kind it is cell-based. A digest of the protocol: as §1

The target in assay [5] is Lysophosphatidic acid receptor 1 (Homo sapiens, UniProt Q92633). Briefly: Activity at LPA1 receptor transfected RH7777 cells. In kind it is cell-based. A digest of the protocol: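 RH7777 cells, which lack endogenous LPA GPCR, were stably transfected with LPA1. Intracellular Ca2+ transients were recorded after applying increasing concentrations of compound to build dose–response relationships, with LPA 18:1 as the reference agonist.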
Chain of Lysophosphatidic acid receptor 1 (Q92633 whole entry): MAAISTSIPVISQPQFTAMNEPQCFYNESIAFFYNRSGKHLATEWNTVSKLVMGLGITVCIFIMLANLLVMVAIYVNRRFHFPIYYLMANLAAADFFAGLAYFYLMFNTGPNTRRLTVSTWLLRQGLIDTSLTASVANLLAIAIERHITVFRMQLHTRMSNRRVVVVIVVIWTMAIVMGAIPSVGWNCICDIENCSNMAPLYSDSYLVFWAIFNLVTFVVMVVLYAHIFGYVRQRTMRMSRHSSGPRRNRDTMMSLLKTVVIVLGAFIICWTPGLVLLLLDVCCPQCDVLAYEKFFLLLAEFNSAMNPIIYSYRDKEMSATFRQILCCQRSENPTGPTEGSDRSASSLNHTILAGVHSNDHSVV

pIC50, pKi: −log10 of the molar value. Activity calls are given as the source filed them. The calls are words filed in the database; no cut-off is given here.

As a reminder, the Emax is the maximal effect, on the per cent scale that the assay sets. The term pIC50 denotes the negative decadic logarithm of the IC50, by convention in mol/L. In general, inhibition refers to the percentage by which the read-out fell short of the control. Broadly, the pKi is the Ki on a negative log10 scale, so that one unit is a factor of ten. A high value points to a low Ki.

Chain of Lysophosphatidic acid receptor 2 (Homo sapiens) (Q9HBW0 whole entry): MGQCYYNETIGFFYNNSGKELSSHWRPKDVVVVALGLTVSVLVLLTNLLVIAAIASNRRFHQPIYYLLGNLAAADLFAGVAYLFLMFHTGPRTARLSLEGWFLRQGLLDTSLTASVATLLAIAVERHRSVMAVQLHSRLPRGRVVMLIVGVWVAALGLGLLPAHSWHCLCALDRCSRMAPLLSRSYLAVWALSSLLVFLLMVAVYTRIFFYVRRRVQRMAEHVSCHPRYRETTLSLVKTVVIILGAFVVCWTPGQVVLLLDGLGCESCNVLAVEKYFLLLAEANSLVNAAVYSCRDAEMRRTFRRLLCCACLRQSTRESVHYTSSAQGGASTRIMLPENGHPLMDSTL

Regarding `CCCCCCCC(=O)OC[C@H](COP(O)(O)=S)OC(=O)CCCCCCC`, in assay [1], the Emax was 58%. Also, the result in assay [2] was inactive. At Autotaxin, the pIC50 is 6.22 and the inhibition came to 72.5%.

On to `CCCCCCCCNC(=O)[C@H](COP(O)(O)=S)NC(=O)CCCCCCC`, for which, in assay [2], the result was inactive.

For the compound `CCCCCCCCOC[C@@H](COP(=O)(O)O)OCCCCCCCC`, the result in assay [3] was inactive. Moreover, the outcome in assay [2] was Active.

Take `CCCCCCCC(=O)OC[C@@H](COP(O)(O)=S)OC(=O)CCCCCCC`: the Emax was 17% in assay [1] and 30% in assay [4]. Further, the result in assay [2] was inactive. In addition, the pIC50 at Autotaxin is 6.14. The inhibition on Autotaxin was 52.3%.

Turning to `CCCCCCCC(=O)OC[C@@H](COP(=O)(O)O)OC(=O)CCCCCCC`, the result in assay [2] was inactive.

Turning to `CCCCCCCCOC[C@H](COP(=O)(O)O)OCCCCCCCC`, the outcome in assay [3] was inactive. The result in assay [2] was Active. In addition, the results for the Emax in assay [5] and in assay [4] were 57% and 109%, respectively.

In the case of `CCCCCCCCOC[C@@H](COP(O)(O)=S)OCCCCCCCC`, the outcome in assay [3] was inactive. In addition, the outcome in assay [2] was Active.

For `CCCCCCCCOC[C@H](COP(O)(O)=S)OCCCCCCCC`, the Emax in assay [1] worked out at 27%; in assay [5], 30%; in assay [4] it was 109%. Also, the result in assay [3] was inactive. Moreover, the outcome in assay [2] was Active.

With `CCCCCCCC(=O)OC[C@H](COP(=O)(O)O)OC(=O)CCCCCCC`, at Autotaxin, the pIC50 is 5.78 and the inhibition was 49.9%. In assay [5], this compound had a pIC50 of 6.16 and a pKi of 6.39.

As to `CCCCCCCCNC(=O)[C@@H](COP(O)(O)=S)NC(=O)CCCCCCC`, in assay [2], the outcome was inactive.

For `CCCCCCCCNC(=O)[C@@H](COP(=O)(O)O)NC(=O)CCCCCCC`, the result in assay [2] was inactive.

The record behind these values is ChEMBL document CHEMBL1149458, “Synthesis and pharmacological evaluation of second-generation phosphatidic acid derivatives as lysophosphatidic acid receptor ligands” (Bioorg Med Chem Lett, 2006).
